Laboratory results as given in ChEMBL document CHEMBL1141000, “cis-Nitromethylene neonicotinoids as new nicotinic family: synthesis, structural diversity, and insecticidal evaluation of hexahydroimidazo[1,2-alpha]pyridine” (2008).
Values after ≈ are worked out from the molar mass of the structure shown.

Legend:
Type in all cases: functional
Aphis craccivora [1] = assay: Insecticidal activity against Aphis craccivora assessed as mortality at 500 mg/L
Aphis craccivora [2] = assay: Insecticidal activity against Aphis craccivora
Nilaparvata lugens [3] = assay: Insecticidal activity against imidacloprid-sensitive Nilaparvata lugens
Procedure, shortened: (§1)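 Nilaparvata lugens (brown planthopper), sensitive and imidacloprid-resistant strains tested separately, using a protocol similar to the pea aphid bioassay. Activity expressed as LC50 (mg/L).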

Nilaparvata lugens [4] = assay: Insecticidal activity against imidacloprid-resistant Nilaparvata lugens; procedure, shortened: as §1

CCOC1CC(C(C)C)C([N+](=O)[O-])=C2N(Cc3ccc(Cl)nc3)CCN21 (stereo unspecified)
Activity (Aphis craccivora [1]): 72%

CCC(C)OC1CC(C)C([N+](=O)[O-])=C2N(Cc3ccc(Cl)nc3)CCN21 (stereo unspecified)
Activity (Aphis craccivora [1]): 0%

CCCC1CC(OC(C)C)N2CCN(Cc3ccc(Cl)nc3)C2=C1[N+](=O)[O-] (stereo unspecified)
Activity (Aphis craccivora [1]): 79%

COC1C(C)CC([N+](=O)[O-])=C2N(Cc3ccc(Cl)nc3)CCN21 (stereo unspecified)
Activity (Aphis craccivora [1]): 73%

CC1C([N+](=O)[O-])=C2N(Cc3ccc(Cl)nc3)CCN2C(O)C1C (stereo unspecified)
Activity (Aphis craccivora [1]): 50%

O=[N+]([O-])C1=C2N(Cc3ccc(Cl)nc3)CCN2C(O)C2CCCCC12 (stereo unspecified)
Activity (Aphis craccivora [1]): 0%

CCCOC1CC(CC)C([N+](=O)[O-])=C2N(Cc3ccc(Cl)nc3)CCN21 (stereo unspecified)
Activity (Aphis craccivora [1]): 100%
LC50 (Aphis craccivora [2]): 86.4 µg/mL (≈ 227 µM)

CCC1CC(OC(C)C)N2CCN(Cc3ccc(Cl)nc3)C2=C1[N+](=O)[O-] (stereo unspecified)
Activity (Aphis craccivora [1]): 100%
LC50 (Aphis craccivora [2]): 88.9 µg/mL (≈ 233 µM)

CC1CC(OCc2ccccc2)N2CCN(Cc3ccc(Cl)nc3)C2=C1[N+](=O)[O-] (stereo unspecified)
Activity (Aphis craccivora [1]): 94%

CCC1CC(OC)N2CCN(Cc3ccc(Cl)nc3)C2=C1[N+](=O)[O-] (stereo unspecified)
Activity (Aphis craccivora [1]): 90%
LC50 (Nilaparvata lugens [3]): 1.07 µg/mL (≈ 3.03 µM)
LC50 (Nilaparvata lugens [4]): 8.87 µg/mL (≈ 25.1 µM)

CC1CC(OC2CCCCC2)N2CCN(Cc3ccc(Cl)nc3)C2=C1[N+](=O)[O-] (stereo unspecified)
Activity (Aphis craccivora [1]): 0%

COC1CC(c2ccccc2)C([N+](=O)[O-])=C2N(Cc3ccc(Cl)nc3)CCN21 (stereo unspecified)
Activity (Aphis craccivora [1]): 50%

CCOC1CC(c2ccccc2)C([N+](=O)[O-])=C2N(Cc3ccc(Cl)nc3)CCN21 (stereo unspecified)
Activity (Aphis craccivora [1]): 89%

CC1(O)CCC([N+](=O)[O-])=C2N(Cc3ccc(Cl)nc3)CCN21 (stereo unspecified)
Activity (Aphis craccivora [1]): 90%

CCCC1CC(OC)N2CCN(Cc3ccc(Cl)nc3)C2=C1[N+](=O)[O-] (stereo unspecified)
Activity (Aphis craccivora [1]): 89%

CCCOC1CC(CCC)C([N+](=O)[O-])=C2N(Cc3ccc(Cl)nc3)CCN21 (stereo unspecified)
Activity (Aphis craccivora [1]): 82%

CCCOC1CC(c2ccccc2)C([N+](=O)[O-])=C2N(Cc3ccc(Cl)nc3)CCN21 (stereo unspecified)
Activity (Aphis craccivora [1]): 45%

CC(C)OC1CC(c2ccccc2)C([N+](=O)[O-])=C2N(Cc3ccc(Cl)nc3)CCN21 (stereo unspecified)
Activity (Aphis craccivora [1]): 0%

CCC1C([N+](=O)[O-])=C2N(Cc3ccc(Cl)nc3)CCN2C(O)C1C (stereo unspecified)
Activity (Aphis craccivora [1]): 0%

CCCC1CC(O)N2CCN(Cc3ccc(Cl)nc3)C2=C1[N+](=O)[O-] (stereo unspecified)
Activity (Aphis craccivora [1]): 25%

O=[N+]([O-])C1=C2N(Cc3ccc(Cl)nc3)CCN2C(O)CC1c1ccc([N+](=O)[O-])cc1 (stereo unspecified)
Activity (Aphis craccivora [1]): 0%

CC(C)OC1CC(C)C([N+](=O)[O-])=C2N(Cc3ccc(Cl)nc3)CCN21 (stereo unspecified)
Activity (Aphis craccivora [1]): 100%
LC50 (Aphis craccivora [2]): 96.2 µg/mL (≈ 262 µM)
LC50 (Nilaparvata lugens [3]): 5.57 µg/mL (≈ 15.2 µM)
LC50 (Nilaparvata lugens [4]): 6.33 µg/mL (≈ 17.3 µM)

COC1CC(C)C([N+](=O)[O-])=C2N(Cc3ccc(Cl)nc3)CCN21 (stereo unspecified)
Activity (Aphis craccivora [1]): 100%
LC50 (Aphis craccivora [2]): 50 µg/mL (≈ 148 µM)

CCCCOC1CC(C)C([N+](=O)[O-])=C2N(Cc3ccc(Cl)nc3)CCN21 (stereo unspecified)
Activity (Aphis craccivora [1]): 58.4%

CC(C)C1CC(O)N2CCN(Cc3ccc(Cl)nc3)C2=C1[N+](=O)[O-] (stereo unspecified)
Activity (Aphis craccivora [1]): 0%

O=[N+]([O-])C1=C2N(Cc3ccc(Cl)nc3)CCN2C(O)CC1c1ccccc1 (stereo unspecified)
Activity (Aphis craccivora [1]): 30%

CCCCC1CC(O)N2CCN(Cc3ccc(Cl)nc3)C2=C1[N+](=O)[O-] (stereo unspecified)
Activity (Aphis craccivora [1]): 85%

C=CCOC1CC(C)C([N+](=O)[O-])=C2N(Cc3ccc(Cl)nc3)CCN21 (stereo unspecified)
Activity (Aphis craccivora [1]): 100%

CC1CC(O)N2CCN(Cc3ccc(Cl)nc3)C2=C1[N+](=O)[O-] (stereo unspecified)
Activity (Aphis craccivora [1]): 100%
LC50 (Aphis craccivora [2]): 31.5 µg/mL (≈ 97 µM)
LC50 (Nilaparvata lugens [3]): 20.7 µg/mL (≈ 63.8 µM)
LC50 (Nilaparvata lugens [4]): 7.36 µg/mL (≈ 22.7 µM)

CCOC1CC(CC)C([N+](=O)[O-])=C2N(Cc3ccc(Cl)nc3)CCN21 (stereo unspecified)
Activity (Aphis craccivora [1]): 100%
LC50 (Aphis craccivora [2]): 48.9 µg/mL (≈ 133 µM)

CC1CC(OCCO)N2CCN(Cc3ccc(Cl)nc3)C2=C1[N+](=O)[O-] (stereo unspecified)
Activity (Aphis craccivora [1]): 0%

CCCC1CC(OCC)N2CCN(Cc3ccc(Cl)nc3)C2=C1[N+](=O)[O-] (stereo unspecified)
Activity (Aphis craccivora [1]): 95%

CC1CC([N+](=O)[O-])=C2N(Cc3ccc(Cl)nc3)CCN2C1O (stereo unspecified)
Activity (Aphis craccivora [1]): 70%

CC(C)OC1C(C)CC([N+](=O)[O-])=C2N(Cc3ccc(Cl)nc3)CCN21 (stereo unspecified)
Activity (Aphis craccivora [1]): 67%

CCOC1CC(C)C([N+](=O)[O-])=C2N(Cc3ccc(Cl)nc3)CCN21 (stereo unspecified)
Activity (Aphis craccivora [1]): 100%
LC50 (Aphis craccivora [2]): 65.4 µg/mL (≈ 185 µM)

CC1CC(OCCCl)N2CCN(Cc3ccc(Cl)nc3)C2=C1[N+](=O)[O-] (stereo unspecified)
Activity (Aphis craccivora [1]): 100%
LC50 (Aphis craccivora [2]): 74.7 µg/mL (≈ 193 µM)

CC(C)COC1CC(C)C([N+](=O)[O-])=C2N(Cc3ccc(Cl)nc3)CCN21 (stereo unspecified)
Activity (Aphis craccivora [1]): 0%

CCC1CC(O)N2CCN(Cc3ccc(Cl)nc3)C2=C1[N+](=O)[O-] (stereo unspecified)
Activity (Aphis craccivora [1]): 100%
LC50 (Aphis craccivora [2]): 61 µg/mL (≈ 180 µM)

O=[N+]([O-])/N=C1\NCCN1Cc1ccc(Cl)nc1 [IMIDACLOPRID]
Activity (Aphis craccivora [1]): 100%
LC50 (Aphis craccivora [2]): 7.9 µg/mL (≈ 30.9 µM)
LC50 (Nilaparvata lugens [3]): 0.14 µg/mL (≈ 0.548 µM)
LC50 (Nilaparvata lugens [4]): 19.7 µg/mL (≈ 77.2 µM)

CCCOC1CC(C)C([N+](=O)[O-])=C2N(Cc3ccc(Cl)nc3)CCN21 (stereo unspecified) [PAICHONGDING]
Activity (Aphis craccivora [1]): 100%
LC50 (Aphis craccivora [2]): 33.7 µg/mL (≈ 91.8 µM)
LC50 (Nilaparvata lugens [3]): 7.35 µg/mL (≈ 20 µM)
LC50 (Nilaparvata lugens [4]): 7.2 µg/mL (≈ 19.6 µM)
